CHRM4 PAM: positive allosteric modulators of human muscarinic M4 receptor; hit rate 0.4% among 360,000; CHO-K1 hM4/Gqi5, Fluo-8 calcium fluorescence, ACh EC20; 0% = ACh EC20, 100% = maximal ACh; P08173; activation, % at 3 µM;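 active = activation above its plate's cutoff, the mean activation of sample wells plus 3 SD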
M5 ag: agonists of human muscarinic M5 receptor (CHRM5); P08912; CHO-K1 hM5 cells, Fluo-8 calcium fluorescence; 0% DMSO wells, 100% maximal acetylcholine response; activation, % at 3 µM; hit rate 0.19% among 360,000;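 active = activation above the run's mean over test compounds plus 3 SD, cut at about 23% in these data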;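 note: signal is peak over basal fluorescence ratio across the kinetic read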
Target sequence (P08912 whole entry, looked up): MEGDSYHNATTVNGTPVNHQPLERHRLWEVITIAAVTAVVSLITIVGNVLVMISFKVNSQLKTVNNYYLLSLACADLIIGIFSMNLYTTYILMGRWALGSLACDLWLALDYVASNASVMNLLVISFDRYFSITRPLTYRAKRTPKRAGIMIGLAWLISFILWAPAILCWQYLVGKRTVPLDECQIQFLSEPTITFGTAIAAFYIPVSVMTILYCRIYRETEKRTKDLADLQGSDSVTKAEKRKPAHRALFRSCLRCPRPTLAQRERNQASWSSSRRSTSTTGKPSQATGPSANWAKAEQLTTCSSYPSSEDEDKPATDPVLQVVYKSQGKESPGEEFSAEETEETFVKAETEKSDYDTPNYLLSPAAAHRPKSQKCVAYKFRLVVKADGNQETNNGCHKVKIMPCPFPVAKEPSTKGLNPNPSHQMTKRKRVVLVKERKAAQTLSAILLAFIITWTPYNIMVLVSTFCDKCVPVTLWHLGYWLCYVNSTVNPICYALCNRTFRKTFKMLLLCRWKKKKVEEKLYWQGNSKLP
CHRM5 antagonist: CHRM5 antagonism in calcium assay; CHO-hM5 cells, Fluo-8 calcium fluorescence, ACh EC80; inhibition, % at 3 µM; hit rate 0.59% among 360,000; AID 624040;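 active = inhibition above a per-plate cutoff, the mean of that plate's test compounds plus 3 SD, cut at about 27% in these data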;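 note: 0% = acetylcholine EC80 with DMSO and 100% = DMSO without agonist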
CHRM4 antagonist: blocks acetylcholine activation of human M4 receptor. P08173. CHO-hM4 cells, ACh EC80, Fluo-8 calcium fluorescence. inhibition, % at 3 µM. hit rate 0.73% among 360,000;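 active = inhibition above its plate's cutoff, the mean inhibition of sample wells plus 3 SD, cut at about 27% in these data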;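 note: 0% = acetylcholine EC80 with DMSO and 100% = DMSO without agonist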
M4 ag: agonists of human muscarinic M4 receptor (CHRM4) | P08173 | hit rate 0.14% among 360,000 | AID 624127 | activation, % at 3 µM | CHO-K1 hM4/Gqi5, Fluo-8 calcium fluorescence; vehicle 0%, full acetylcholine response 100%;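 active = activation above the run mean over all test wells plus 3 SD, cut at about 32% in these data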;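 note: peak over basal fluorescence ratio per well then scaled between controls; 0% = DMSO wells and 100% = acetylcholine at EC100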
M5 PAM: positive allosteric modulators of human muscarinic M5 receptor. CHO-K1 hM5, Fluo-8 calcium, ACh EC20 PAM; 0% = ACh EC20, 100% = ACh EC100. hit rate 0.3% among 360,000. P08912. activation, % at 3 µM;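 active = activation above the run cutoff, the mean activation of all test compounds plus 3 SD, cut at about 18% in these data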
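System: CHO-K1 hM5 cells. Reagent: acetylcholine, EC20 level. Compound dosing: single dose, 3 µM nominal final test concentration. Timing: Post-acetylcholine fluorescence recording 140 s. Detection: Fluo-8 calcium fluorescence. Read-out: % activation, ACh-normalized. Benchmarks: ACh EC20 and EC100 wells. Repeats: singlicate, one well per test compound.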
* = called active by the depositor; . = no result shown; ! = not active in a repeat. Rows were chosen to be rich in hits. Some 1.8% of all compounds tested hit in one or more screens of this group.

SMILES	CHRM4 PAM	M5 ag	CHRM5 antagonist	CHRM4 antagonist	M4 ag	M5 PAM
COc1ccc(C2c3c(ncn(CCCO)c3=N)Oc3ccc4ccccc4c32)cc1OC (stereo not drawn)	11*	-2	-4	1	1	7
Cc1cc(C)cc(OCCNC(=O)c2cc(S(=O)(=O)N3CCOCC3)ccc2F)c1	0	-3	22	-16	5	-9
COc1ccc(NC(=O)C2(C)Cc3c(-c4cccc(C(N)=O)c4)ccnc3O2)cn1 (stereo not drawn)	0	-1	4	-5	1	-2
CCOC(=O)c1ccc(NC(=O)CSc2nc3ncccc3[nH]2)cc1	4	4	7	-16	5	-8
CCN1C(=O)[C@@H]2Cc3c([nH]c4ccccc34)C(c3ccc(OC)cc3)N2C1=S (stereo partly drawn)	-17	-1	29*	34*	18	-18
CCOC(=O)/C(=C/C=C1\Sc2cc(C)c(C)cc2N1CC)C(C)=O	-4	12	11	11	24	0
O=C(Nc1ccnn1C1CCN(C(=O)c2cccc(C(F)(F)F)c2)CC1)C1CC1	21*	-3	11	-8	2	1
O=C(O)c1cccc(OCCN2CCCC2=O)c1	3	2	-3	-2	0	4
O=c1c2cc(F)ccc2sn1-c1ccccc1	-5	24*	12	14	30	2
CCN(CC)S(=O)(=O)c1ccc(C(=O)N2CCN(C(=O)c3ccco3)CC2)cc1	1	0	14	6	1	-3
CN(C)c1ccc2nc3c(=O)[nH]c(=O)nc-3n(CC(O)C(O)C(O)CO)c2c1 (stereo not drawn)	-12	12	1	13	48*	1
C[C@@H]1CN([C@@H](C)CO)C(=O)CCCn2nncc2CO[C@H]1CN(C)Cc1ccc(Oc2ccccc2)cc1	-12	-3	4	31*	0	-1
CC(CN1CCOCC1)OC(=O)C(C)(c1ccccc1)c1ccccc1 (stereo not drawn)	2	-14	9	-12	0	-20
COC(=O)[C@@]12C[C@@H](CC(=O)N3CCOCC3)C(=O)N(CCc3ccc(OC)c(OC)c3)C1=CCC(C)(C)C2	-1	1	4	6	2	2
CC1=C(C)/C(=N\OS(=O)(=O)c2ccccc2)C=CC1=O	-10	21	30*	67*	16	-5
COC(=O)c1ccc2c(c1)sc(=NC(=O)CCS(=O)(=O)c1ccccc1)n2C	18*	4	-10	-6	8	2
COc1ccc(CN(C)C(C)C(=O)Nc2ccc(S(=O)(=O)N3CCCCC3)cc2)c(OC)c1 (stereo not drawn)	-12	-5	4	26*	5	-25
O=C(NNC(=O)c1ccc(Oc2cc(Cl)cc(Cl)c2)o1)c1ccccc1	-21	2	12	5	11	-8
CCCOc1ccc(C(=O)NNC(=O)CCNC(=O)c2ccco2)cc1OC	4	-3	1	-8	0	6
O=C(CNS(=O)(=O)c1cccs1)N1CCN(c2ccccc2F)CC1	17*	-1	-15	-36	6	7
CC(c1ccccc1)N(CCC(c1ccccc1)C1CCOC(C)(C)C1)C(=O)c1ccco1 (stereo not drawn)	-8	-7	30*	-5	4	-17
O=C(Cc1cccs1)Nc1cccc(-c2nc3cc4ccccc4cc3[nH]2)c1	-13	-2	27*	16	9	-18
CC1CN(C)C(C)CC1OC(=O)C(c1ccccc1)c1ccccc1 (stereo not drawn)	-15	-17	68*	61*	1	-29
CCCCc1c(-c2cccc(OC)c2)ncn1CCc1ccccc1OC	-14	-1	33*	41*	9	-22
O=C1CCCCC1C(O)(C(=O)c1ccccc1)c1ccccc1 (stereo not drawn)	-1	-2	11	6	-3	-2
SMILES	CHRM4 PAM	M5 ag	CHRM5 antagonist	CHRM4 antagonist	M4 ag	M5 PAM
O=C(NNS(=O)(=O)c1ccc([N+](=O)[O-])cc1)C(=O)Nc1cccc(C(=O)O)c1	19*	-2	-7	-9	1	6
COc1ccc(-n2nc(C(=O)NCC(=O)N3CCN(Cc4ccccc4)CC3)c3ccccc3c2=O)cc1OC	-14	-1	29*	17	18	-12
C=C1CC(COc2ccc3c(C)c(Cl)c(=O)oc3c2)(c2ccccc2)OC1=O (stereo not drawn)	-5	-1	10	13	4	-8
CS(=O)(=O)N(CC(=O)N1CCCC1)C1CCCCC1	4	0	2	-2	0	-3
Cc1cccc(OCc2nc(-c3ccc(-n4cccc4)cc3)no2)c1	18*	1	1	-28	1	3
CN1[C@@H]2CC(OC(=O)[C@H](CO)c3ccccc3)C[C@H]1[C@@H]1O[C@@H]12 (stereo partly drawn)	-18	.	.	100*	0	.
COc1ccccc1CNc1nc(Nc2ccc(C)cc2C)c2sccc2n1	-8	1	15	18	7	-12
COc1ccc(-c2csc(N(CCCN3CCOCC3)C(=O)c3ccco3)n2)cc1	-10	-2	18	36*	16	-12
CCCCCCCCCCCCN1[C@@H](CC(C)=O)c2cc(F)ccc2S1(=O)=O	8	0	0	-9	1	-1
CCC(C)Sc1cccc(-c2nc3cc(C)ccn3c2NCc2ccccc2)c1 (stereo not drawn)	-12	-7	17	44*!	8	-26
CCCCN1/C(=C/c2ccc3ccccc3[n+]2CC)Sc2ccccc21	-4	16	39*	21	22	-14
CCOc1ccc(NC(=O)Cn2nnc(-c3ccc(C(N)=O)cc3)n2)cc1S(=O)(=O)N1CCCC1	1	2	10	6	1	-6
CN(C)/C=C1\C=C2C(=O)c3ccccc3N2C1=O	-30	110*	25	10	65*	-23
Cc1cccc(C)c1NC(=O)C(C)n1c(-c2ccc(=O)[nH]c2)nc2ccccc21 (stereo not drawn)	7	1	-2	-7	4	-1
COc1ccccc1-c1ccc(/C=C2/C=C(C)OC2=O)o1	6	-2	1	-10	2	2
Oc1ccc(N=Nc2c(O)ccc3ccccc23)cc1	31*	1	10	12	1	-2
NC(=O)COc1ccc(/C=N\NC(=O)c2ccc(-c3ccccc3)cc2)cc1	15	-5	9	-3	1	-2
NC(=O)NC(CC(=O)Nc1cccnc1)c1cccc(Br)c1 (stereo not drawn)	6	-3	9	-4	0	-3
O=C(NN=Cc1ccc2c(c1)CCC2)c1cccc([N+](=O)[O-])c1	0	0	6	-6	1	-2

High-throughput results deposited in PubChem BioAssay by The Scripps Research Institute Molecular Screening Center.
